Experimental data taken from ChEMBL document CHEMBL1128511, “4-Aza-3-oxo-5 alpha-androst-1-ene-17 beta-N-aryl-carboxamides as dual inhibitors of human type 1 and type 2 steroid 5 alpha-reductases. Dramatic effect of N-aryl substituents on type 1 and type 2 5 alpha-reductase inhibitory potency” (J Med Chem, 1995).

Key:
[1] = biological target: T1, 3-oxo-5-alpha-steroid 4-dehydrogenase 2 (Homo sapiens, UniProt P31213); assay: Inhibition of recombinant human Steroid 5-alpha-reductase type 2
T1 sequence (P31213 whole entry): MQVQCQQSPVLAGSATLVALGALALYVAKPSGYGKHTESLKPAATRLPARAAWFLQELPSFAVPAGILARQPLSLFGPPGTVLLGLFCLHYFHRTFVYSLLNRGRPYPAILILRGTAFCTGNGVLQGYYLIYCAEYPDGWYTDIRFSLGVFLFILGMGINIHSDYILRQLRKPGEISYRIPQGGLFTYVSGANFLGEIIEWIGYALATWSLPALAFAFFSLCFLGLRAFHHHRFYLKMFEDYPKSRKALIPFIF
Procedure, shortened: (§1)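 Baculovirus-expressed recombinant human type 1 or type 2 5α-reductase; cofactor and inhibitor preincubated with the enzyme before testosterone is added. Fixed-time assay following conversion of testosterone to DHT with and without inhibitor. The IC50 is the nM concentration giving 50% inhibition of DHT formation.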

[2] = biological target: T2, 3-oxo-5-alpha-steroid 4-dehydrogenase 1 (Homo sapiens, UniProt P18405); assay: Inhibition of recombinant human Steroid 5-alpha-reductase type I; procedure, shortened: as §1
T2 sequence (P18405 whole entry): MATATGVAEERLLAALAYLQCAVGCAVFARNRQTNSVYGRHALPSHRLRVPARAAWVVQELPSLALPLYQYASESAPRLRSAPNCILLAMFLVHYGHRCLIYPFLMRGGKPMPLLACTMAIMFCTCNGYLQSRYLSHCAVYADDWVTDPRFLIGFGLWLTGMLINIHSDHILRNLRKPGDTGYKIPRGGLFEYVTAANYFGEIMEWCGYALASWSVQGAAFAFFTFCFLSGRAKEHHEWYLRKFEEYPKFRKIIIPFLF

[3] = Kinetic Parameter Ki for Inhibition of Type 1 5-alpha-reductase
[4] = Kinetic Parameter Ki for Inhibition of Type-2 5-alpha-reductase
[5] = Kinetic Parameter k3/k1 for Inhibition of Type 1 5-alpha-reductase
Procedure, shortened: (§2)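 Baculovirus-expressed recombinant human type 1 or type 2 5α-reductase; conversion of testosterone to DHT followed over time with and without inhibitor under standard conditions. Second-order rate constants obtained by fitting progress data to the integrated first-order rate equation for time-dependent inhibition.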

[6] = Kinetic Parameter k3/k1 for Inhibition of Type-2 5-alpha-reductase; procedure, shortened: as §2

Row | IC50 [1] | IC50 [2] | Ki [3] | Ki [4] | k3/ki [5] | k3/ki [6] | k3/k1 [6] | Compound
1 | < 0.1 nM | 38.3 nM |  |  |  |  |  | C[C@]12C=CC(=O)NC1CCC1C2CC[C@]2(C)C(C(=O)Nc3ccccc3-c3ccccc3)CCC12 (stereo not given in full)
2 | < 0.1 nM | 30.3 nM |  |  |  |  |  | Cc1ccccc1NC(=O)C1CCC2C3CCC4NC(=O)C=C[C@]4(C)C3CC[C@]12C (stereo not given in full)
3 | 0.2 nM | 17.2 nM |  |  |  |  |  | C[C@]12C=CC(=O)NC1CCC1C2CC[C@]2(C)C(C(=O)Nc3ccc4ccccc4c3)CCC12 (stereo not given in full)
4 | < 1 nM | 19 nM |  |  |  |  |  | COc1cccc(NC(=O)C2CCC3C4CCC5NC(=O)C=C[C@]5(C)C4CC[C@]23C)c1 (stereo not given in full)
5 | 0.1 nM | 12.5 nM |  |  |  |  |  | C[C@]12C=CC(=O)NC1CCC1C2CC[C@]2(C)C(C(=O)Nc3cccc(C(F)(F)F)c3)CCC12 (stereo not given in full)
6 | 0.2 nM | 8.1 nM | 70 nM | 0.5 nM |  |  | 2100000 M⁻¹ s⁻¹ | C[C@]12C=CC(=O)NC1CCC1C2CC[C@]2(C)C(C(=O)Nc3cccc4ccccc34)CCC12 (stereo not given in full)
7 | 0.2 nM | 20.5 nM |  |  |  |  |  | C[C@]12C=CC(=O)NC1CCC1C2CC[C@]2(C)C(C(=O)Nc3cccc(Br)c3)CCC12 (stereo not given in full)
8 | < 1 nM | 120 nM |  |  |  |  |  | C[C@]12C=CC(=O)NC1CCC1C2CC[C@]2(C)C(C(=O)Nc3ccc(N)cc3)CCC12 (stereo not given in full)
9 | 0.1 nM | 17.2 nM |  |  |  |  |  | Cc1ccc(NC(=O)C2CCC3C4CCC5NC(=O)C=C[C@]5(C)C4CC[C@]23C)cc1 (stereo not given in full)
10 | 0.3 nM | 24.6 nM |  |  |  |  |  | Cc1cccc(NC(=O)C2CCC3C4CCC5NC(=O)C=C[C@]5(C)C4CC[C@]23C)c1 (stereo not given in full)
11 | 25.2 nM | > 1000 nM |  |  |  |  |  | C[C@]12C=CC(=O)NC1CCC1C2CC[C@]2(C)C(C(=O)N(c3ccccc3)c3ccccc3)CCC12 (stereo not given in full)
12 | < 1 nM | 52 nM |  |  |  |  |  | C[C@]12C=CC(=O)NC1CCC1C2CC[C@]2(C)C(C(=O)Nc3cccc(O)c3)CCC12 (stereo not given in full)
13 | < 0.1 nM | 14 nM | 24 nM | 1.4 nM | 51000 M⁻¹ s⁻¹ | 5000000 M⁻¹ s⁻¹ |  | C[C@]12C=CC(=O)NC1CCC1C2CC[C@]2(C)C(C(=O)Nc3cccc(-c4ccccc4)c3)CCC12 (stereo not given in full)
14 | < 0.1 nM | 7.9 nM |  |  |  |  |  | C[C@]12C=CC(=O)NC1CCC1C2CC[C@]2(C)C(C(=O)Nc3ccccc3F)CCC12 (stereo not given in full)
15 | 0.2 nM | 22.5 nM |  |  |  |  |  | C[C@]12C=CC(=O)NC1CCC1C2CC[C@]2(C)C(C(=O)Nc3ccc(F)cc3)CCC12 (stereo not given in full)
16 | 7.9 nM | 614 nM |  |  |  |  |  | CCN(C(=O)C1CCC2C3CCC4NC(=O)C=C[C@]4(C)C3CC[C@]12C)c1ccccc1 (stereo not given in full)
17 | 24.6 nM | 350 nM |  |  |  |  |  | CN(C(=O)C1CCC2C3CCC4NC(=O)C=C[C@]4(C)C3CC[C@]12C)c1ccccc1 (stereo not given in full)
18 | < 1 nM | 14 nM |  |  |  |  |  | Cc1cccc(C)c1NC(=O)C1CCC2C3CCC4NC(=O)C=C[C@]4(C)C3CC[C@]12C (stereo not given in full)
19 | < 1 nM | 12.9 nM |  |  |  |  |  | C[C@]12C=CC(=O)NC1CCC1C2CC[C@]2(C)C(C(=O)Nc3ccccc3O)CCC12 (stereo not given in full)

Row | IC50 [1] | IC50 [2] | Ki [3] | Ki [4] | k3/ki [5] | k3/ki [6] | k3/k1 [6] | Compound
20 | < 1 nM | 130 nM |  |  |  |  |  | C[C@]12C=CC(=O)NC1CCC1C2CC[C@]2(C)C(C(=O)Nc3ccccc3N)CCC12 (stereo not given in full)
21 | 1.4 nM | 154 nM |  |  |  |  |  | C[C@]12C=CC(=O)NC1CCC1C2CC[C@]2(C)C(C(=O)N3CCCc4ccccc43)CCC12 (stereo not given in full)
22 | 0.4 nM | 20.9 nM |  |  |  |  |  | C[C@]12C=CC(=O)NC1CCC1C2CC[C@]2(C)C(C(=O)Nc3ccc(C(F)(F)F)cc3)CCC12 (stereo not given in full)
23 | 0.2 nM | 6.8 nM |  |  |  |  |  | C[C@]12C=CC(=O)NC1CCC1C2CC[C@]2(C)C(C(=O)Nc3ccc(Cl)cc3)CCC12 (stereo not given in full)
24 | < 0.1 nM | 14.5 nM |  |  |  |  |  | C[C@]12C=CC(=O)NC1CCC1C2CC[C@]2(C)C(C(=O)Nc3ccccc3Cl)CCC12 (stereo not given in full)
25 | < 1 nM | 94 nM |  |  |  |  |  | C[C@]12C=CC(=O)NC1CCC1C2CC[C@]2(C)C(C(=O)Nc3cccc(N)c3)CCC12 (stereo not given in full)
26 | 0.2 nM | 20 nM | 230 nM | 1.7 nM | 3900 M⁻¹ s⁻¹ | 1700000 M⁻¹ s⁻¹ |  | C[C@]12C=CC(=O)NC1CCC1C2CC[C@]2(C)C(C(=O)Nc3ccccc3)CCC12 (stereo not given in full)
27 | 0.2 nM | 23 nM |  |  |  |  |  | C[C@]12C=CC(=O)NC1CCC1C2CC[C@]2(C)C(C(=O)Nc3cccc(F)c3)CCC12 (stereo not given in full)
28 | < 1 nM | 12 nM |  |  |  |  |  | C[C@]12C=CC(=O)NC1CCC1C2CC[C@]2(C)C(C(=O)Nc3cccc(C(=O)c4ccccc4)c3)CCC12 (stereo not given in full)
29 | < 1 nM | 11 nM |  |  |  |  |  | COc1ccccc1NC(=O)C1CCC2C3CCC4NC(=O)C=C[C@]4(C)C3CC[C@]12C (stereo not given in full)
30 | 0.1 nM | 18.2 nM |  |  |  |  |  | C[C@]12C=CC(=O)NC1CCC1C2CC[C@]2(C)C(C(=O)Nc3cccc(Cl)c3)CCC12 (stereo not given in full)
31 | 2.2 nM | 34.9 nM |  |  |  |  |  | C[C@]12C=CC(=O)NC1CCC1C2CC[C@]2(C)C(C(=O)Nc3ccc(-c4ccccc4)cc3)CCC12 (stereo not given in full)
32 | 10.2 nM | 595 nM |  |  |  |  |  | C[C@]12C=CC(=O)NC1CCC1C2CC[C@]2(C)C(C(=O)N3CCCCc4ccccc43)CCC12 (stereo not given in full)
33 | < 1 nM | 26 nM |  |  |  |  |  | COc1ccc(NC(=O)C2CCC3C4CCC5NC(=O)C=C[C@]5(C)C4CC[C@]23C)cc1 (stereo not given in full)
34 | < 1 nM | 28.7 nM |  |  |  |  |  | C[C@]12C=CC(=O)NC1CCC1C2CC[C@]2(C)C(C(=O)Nc3ccccc3C(=O)c3ccccc3)CCC12 (stereo not given in full)
35 | 1.6 nM | 19 nM |  |  |  |  |  | C[C@]12C=CC(=O)NC1CCC1C2CC[C@]2(C)C(C(=O)Nc3ccc(C(=O)c4ccccc4)cc3)CCC12 (stereo not given in full)
36 | < 0.1 nM | 5.6 nM | 12 nM | 1.3 nM | 35000 M⁻¹ s⁻¹ | 9700000 M⁻¹ s⁻¹ |  | C[C@]12C=CC(=O)NC1CCC1C2CC[C@]2(C)C(C(=O)Nc3ccccc3C(F)(F)F)CCC12 (stereo not given in full)
37 | < 1 nM | 74 nM |  |  |  |  |  | C[C@]12C=CC(=O)NC1CCC1C2CC[C@]2(C)C(C(=O)Nc3ccc(O)cc3)CCC12 (stereo not given in full)

Row | Compound | IC50 [1] | IC50 [2] | Ki [3] | Ki [4] | k3/ki [5] | k3/ki [6] | k3/k1 [6]
38 | C[C@]12C=CC(=O)NC1CCC1C2CC[C@]2(C)C(C(=O)Nc3cc(C(F)(F)F)ccc3C(F)(F)F)CCC12 (stereo not given in full) | < 0.1 nM | 5.8 nM | 2.4 nM | 0.5 nM | 270000 M⁻¹ s⁻¹ | 7000000 M⁻¹ s⁻¹ | 
